The source of these data is ChEMBL document CHEMBL2331274, “SAR based design of nicotinamides as a novel class of androgen receptor antagonists for prostate cancer” (J Med Chem, 2013).

Molecules are shown by their SMILES.

Test [1] deals with T1, Androgen receptor (Mus musculus) (UniProt P19091).
T1 sequence (whole entry): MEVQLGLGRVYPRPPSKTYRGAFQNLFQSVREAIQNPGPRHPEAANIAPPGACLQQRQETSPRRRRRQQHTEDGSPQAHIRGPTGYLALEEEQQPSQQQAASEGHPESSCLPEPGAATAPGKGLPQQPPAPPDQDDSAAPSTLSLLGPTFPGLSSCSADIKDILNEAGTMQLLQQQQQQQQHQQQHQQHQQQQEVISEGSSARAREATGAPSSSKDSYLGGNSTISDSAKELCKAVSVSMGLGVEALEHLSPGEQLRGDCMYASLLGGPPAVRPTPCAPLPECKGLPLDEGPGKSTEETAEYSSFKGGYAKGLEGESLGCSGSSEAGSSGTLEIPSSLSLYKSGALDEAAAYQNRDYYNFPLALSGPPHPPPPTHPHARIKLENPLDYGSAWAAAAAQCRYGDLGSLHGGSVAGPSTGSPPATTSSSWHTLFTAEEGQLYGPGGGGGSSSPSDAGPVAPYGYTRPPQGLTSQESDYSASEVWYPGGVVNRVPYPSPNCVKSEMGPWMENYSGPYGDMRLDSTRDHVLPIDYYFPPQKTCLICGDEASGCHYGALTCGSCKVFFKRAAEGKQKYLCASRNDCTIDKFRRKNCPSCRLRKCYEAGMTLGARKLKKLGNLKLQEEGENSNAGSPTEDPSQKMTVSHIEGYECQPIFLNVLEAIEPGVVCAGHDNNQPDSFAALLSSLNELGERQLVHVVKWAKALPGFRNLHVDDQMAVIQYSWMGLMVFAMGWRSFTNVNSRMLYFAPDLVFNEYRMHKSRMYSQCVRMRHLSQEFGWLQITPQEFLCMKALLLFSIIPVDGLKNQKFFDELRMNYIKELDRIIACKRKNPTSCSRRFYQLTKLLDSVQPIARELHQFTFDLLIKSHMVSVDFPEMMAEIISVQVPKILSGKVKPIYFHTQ
The test can be described thus: Agonist activity at mouse androgen receptor at 10 uM after 24 hrs by cell-based luciferase reporter gene assay relative to control. The method, boiled down: (§1)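 Transcriptional activity is expressed as a percentage after 10 μM compound, given alone for agonist mode or with 10 nM DHT for antagonist mode. Data are from triplicate experiments.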
(Reporter assays use an easily measured gene product as a stand-in for the process of interest.)

Test [2] deals with T1, Androgen receptor (Mus musculus). As to the kind of experiment: Antagonist activity against mouse androgen receptor assessed as reduction of 10 nM DHT-induced transcriptional activity at 10 uM after 24 hrs by cell-based luciferase reporter gene assay relative to control. The method, boiled down:
as §1

In general, inhibition refers to the change of the read-out against control, counted positive when it falls. Consider `CCOc1ccc2c(c1OCc1ccccc1)CCN(c1ccc(C(=O)Nc3cccc(C)n3)cn1)C2`, for which the Activity in test [1] turned out to be 0.6%. Moreover, in test [2], the inhibition amounted to 92.9%.

In test [1], `Cc1ccc(NC(=O)c2ccc(Cl)nc2)nc1` showed an Activity of 4.9%. For the same compound, in test [2], the inhibition came out at 43.1%.

`O=C(Nc1ccccn1)c1ccc(C(=O)N2CCc3ccccc3C2)nc1` came in with an Activity in test [1] of 15%. Moreover, the inhibition in test [2] was determined as 4.5%.

Compound `COc1cc2c(cc1OC)CN(c1ccc(C(=O)Nc3cccc(C)n3)cn1)CC2` had an Activity in test [1] of 2.1%. In test [2], the inhibition came to 94.4%.

`O=C(Nc1ncccn1)c1ccc(N2CCc3ccccc3C2)nc1` returned an Activity in test [1] of 9.4%. In addition, the inhibition in test [2] came out at 27.5%.

In test [1], `COc1cc2c(cc1OC)CN(c1ccc(C(=O)Nc3cc(C)ccn3)cn1)CC2` showed an Activity of 2.7%. Besides, the inhibition in test [2] was 88.3%.

With `COc1cccc(NC(=O)c2ccc(N3CCc4ccccc4C3)nc2)c1`, the Activity in test [1] is 13.6%. In test [2], the inhibition is 80.4%.

On to `Cc1ccnc(N(C)C(=O)c2ccc(N3CCc4ccccc4C3)nc2)c1`, for which the Activity in test [1] worked out at 12.1%. Moreover, the inhibition in test [2] is 32.5%.

Turning to `O=C(Nc1ccc(F)cc1)c1ccc(N2CCc3ccccc3C2)nc1`, the Activity in test [1] was determined as 7.1%. Also, the inhibition in test [2] is 65.1%.

In test [1], `Cc1ccccc1N(C)C(=O)c1ccc(N2CCc3ccccc3C2)nc1` came in with an Activity of 11.7%. Besides, in test [2], the inhibition was 48.2%.

Consider `CCOc1ccc2c(c1OCC)CCN(c1ccc(C(=O)Nc3cccc(OC)c3)cn1)C2`, for which the Activity in test [1] turned out to be 0.4%. Besides, the inhibition in test [2] turned out to be 87.9%.

As for `Cc1ccc(NC(=O)c2ccc(N3CCc4ccccc4C3)nc2)nc1`, the Activity in test [1] was found to be 3%. Moreover, in test [2], the inhibition amounted to 90.2%.

Consider `CCOc1ccc2c(c1)CCN(c1ccc(C(=O)Nc3cccc(OC)c3)cn1)C2`, for which, in test [1], the Activity amounted to 4%. Also, the inhibition in test [2] was found to be 95.6%.

In test [1], `COc1cccc(NC(=O)c2ccc(N3CCc4c(ccc(OC)c4OC)C3)nc2)c1` had an Activity of 3.9%. For the same compound, the inhibition in test [2] was 96.6%.

Turning to `COc1cccc(NC(=O)c2ccc(N3CCc4cc(OC)ccc4C3)nc2)c1`, the Activity in test [1] turned out to be 3.1%. In addition, the inhibition in test [2] worked out at 95.7%.

In test [1], `O=C(Nc1ccccc1)c1ccc(N2CCc3ccccc3C2)nc1` registered an Activity of 8.7%. Also, the inhibition in test [2] is 68.9%.

`COc1cc2c(cc1OC)CN(c1ccc(C(=O)Nc3ccccn3)cn1)CC2`: the Activity in test [1] was found to be 2.5%. Further, the inhibition in test [2] turned out to be 84.5%.

In the case of `Cc1ccccc1NC(=O)c1ccc(N2CCc3ccccc3C2)nc1`, the Activity in test [1] was determined as 10.4%. Further, the inhibition in test [2] turned out to be 49.7%.

`CCOc1ccc2c(c1OCc1ccccc1)CCN(c1ccc(C(=O)Nc3cccc(OC)c3)cn1)C2` yielded an Activity in test [1] of 0.5%. Further, the inhibition in test [2] came out at 78.6%.

`COc1ccc2c(c1)CCN(c1ccc(C(=O)Nc3ccc(C)cn3)cn1)C2` showed an Activity in test [1] of 5.2%. Also, the inhibition in test [2] is 86.9%.
